Assay results reported in ChEMBL document CHEMBL4152234, “Aminobenzothiazole derivatives stabilize the thermolabile p53 cancer mutant Y220C and show anticancer activity in p53-Y220C cell lines” (Eur J Med Chem, 2018).
Activity calls are given as the source filed them. No cut-off for these calls is given here.

Tests used:
[1] = tested on: Cellular tumor antigen p53 (Homo sapiens), P04637 [Y220C]; assay: Activation of p53 Y220C mutant in human NUGC3 cells assessed as change in BRCA1 mRNA level at 60 uM after 18 hrs by RT-PCR method relative to control; assay type: cell-based
Summary of the method: (§1)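 p53 signalling qPCR array covering 84 genes. Cells were exposed for 18 h, with 0.5% DMSO in both compound and control samples. Total RNA was extracted and purified. Fold-changes were calculated by ΔΔCt using β2-microglobulin (B2M) as the housekeeping gene. Two independent biological replicates were run per cell line.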

[2] = tested on: Cellular tumor antigen p53 (Homo sapiens), P04637 [Y220C]; assay: Activation of p53 Y220C mutant in human NUGC3 cells assessed as change in F0X03 mRNA level at 60 uM after 18 hrs by RT-PCR method relative to control; assay type: cell-based; summary of the method: as §1
[3] = tested on: Cellular tumor antigen p53 (Homo sapiens), P04637 [Y220C]; assay: Activation of p53 Y220C mutant in human NUGC3 cells assessed as change in PRKCA mRNA level at 60 uM after 18 hrs by RT-PCR method relative to control; assay type: cell-based
Summary of the method: (§2)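 p53 signalling qPCR array covering 84 p53 pathway genes. Cells were exposed for 18 h, and compound and control wells both held 0.5% DMSO. Total RNA was extracted and purified. Fold-changes were calculated by the ΔΔCt method against the untreated sample, with β2-microglobulin (B2M) as the housekeeping gene. Each cell line was run in two independent biological replicates.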

[4] = tested on: Cellular tumor antigen p53 (Homo sapiens), P04637 [Y220C]; assay: Activation of p53 Y220C mutant in human NUGC3 cells assessed as change in RPRM mRNA level at 60 uM after 18 hrs by RT-PCR method relative to control; assay type: cell-based; summary of the method: as §2
[5] = tested on: Cellular tumor antigen p53 (Homo sapiens), P04637 [Y220C]; assay: Activation of p53 Y220C mutant in human NUGC3 cells assessed as change in PTTG1 mRNA level at 60 uM after 18 hrs by RT-PCR method relative to control; assay type: cell-based; summary of the method: as §2
[6] = tested on: Cellular tumor antigen p53 (Homo sapiens), P04637 [Y220C]; assay: Activation of p53 Y220C mutant in human NUGC3 cells assessed as change in CASP2 mRNA level at 60 uM after 18 hrs by RT-PCR method relative to control; assay type: cell-based; summary of the method: as §1
[7] = tested on: Cellular tumor antigen p53 (Homo sapiens), P04637 [Y220C]; assay: Activation of p53 Y220C mutant in human NUGC3 cells assessed as change in IGF1R mRNA level at 60 uM after 18 hrs by RT-PCR method relative to control; assay type: cell-based; summary of the method: as §1
[8] = tested on: Cellular tumor antigen p53 (Homo sapiens), P04637 [Y220C]; assay: Activation of p53 Y220C mutant in human NUGC3 cells assessed as change in TNFRSF10D mRNA level at 60 uM after 18 hrs by RT-PCR method relative to control; assay type: cell-based; summary of the method: as §2
[9] = tested on: Cellular tumor antigen p53 (Homo sapiens), P04637 [Y220C]; assay: Activation of p53 Y220C mutant in human NUGC3 cells assessed as change in BAI1 mRNA level at 60 uM after 18 hrs by RT-PCR method relative to control; assay type: cell-based; summary of the method: as §1
[10] = tested on: Cellular tumor antigen p53 (Homo sapiens), P04637 [Y220C]; assay: Activation of p53 Y220C mutant in human NUGC3 cells assessed as change in CCNE1 mRNA level at 60 uM after 18 hrs by RT-PCR method relative to control; assay type: cell-based; summary of the method: as §1
[11] = tested on: Cellular tumor antigen p53 (Homo sapiens), P04637 [Y220C]; assay: Activation of p53 Y220C mutant in human NUGC3 cells assessed as change in BRCA2 mRNA level at 60 uM after 18 hrs by RT-PCR method relative to control; assay type: cell-based; summary of the method: as §1
[12] = molecular target: T1, Cellular tumor antigen p53 (Homo sapiens, UniProt P04637); assay: Activation of p53 in human NUGC4 cells assessed as change in CHEK2 mRNA level at 60 uM after 18 hrs by RT-PCR method relative to control; assay type: cell-based; conditions: read-out: FC
Summary of the method: (§3)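 p53 signaling qPCR array of 84 p53-pathway genes. Cells were treated in 6-well plates for 18 h with 0.5% DMSO in compound and control samples. Total RNA was extracted and fold-changes were obtained by the ΔΔCt method against untreated control, with β2-microglobulin (B2M) as housekeeping gene. Two independent biological replicates per cell line.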

[13] = molecular target: T1, Cellular tumor antigen p53; assay: Activation of p53 in human NUGC4 cells assessed as change in MSH2 mRNA level at 60 uM after 18 hrs by RT-PCR method relative to control; assay type: cell-based; conditions: read-out: FC; summary of the method: as §3
[14] = molecular target: T1, Cellular tumor antigen p53; assay: Activation of p53 in human NUGC4 cells assessed as change in PRKCA mRNA level at 60 uM after 18 hrs by RT-PCR method relative to control; assay type: cell-based; conditions: read-out: FC
[15] = molecular target: T1, Cellular tumor antigen p53; assay: Activation of p53 in human NUGC4 cells assessed as change in TNFRSF10B mRNA level at 60 uM after 18 hrs by RT-PCR method relative to control; assay type: cell-based; conditions: read-out: FC
[16] = molecular target: T1, Cellular tumor antigen p53; assay: Activation of p53 in human NUGC4 cells assessed as change in MYC mRNA level at 60 uM after 18 hrs by RT-PCR method relative to control; assay type: cell-based; conditions: read-out: FC; summary of the method: as §3
[17] = molecular target: T1, Cellular tumor antigen p53; assay: Activation of p53 in human NUGC4 cells assessed as change in SESN2 mRNA level at 60 uM after 18 hrs by RT-PCR method relative to control; assay type: cell-based; conditions: read-out: FC
[18] = molecular target: T1, Cellular tumor antigen p53; assay: Activation of p53 in human NUGC4 cells assessed as change in MLH1 mRNA level at 60 uM after 18 hrs by RT-PCR method relative to control; assay type: cell-based; conditions: read-out: FC; summary of the method: as §3
[19] = molecular target: T1, Cellular tumor antigen p53; assay: Activation of p53 in human NUGC4 cells assessed as change in PCNA mRNA level at 60 uM after 18 hrs by RT-PCR method relative to control; assay type: cell-based; conditions: read-out: FC
[20] = molecular target: T1, Cellular tumor antigen p53; assay: Activation of p53 in human NUGC4 cells assessed as change in DNMT1 mRNA level at 60 uM after 18 hrs by RT-PCR method relative to control; assay type: cell-based; conditions: read-out: FC; summary of the method: as §3
[21] = molecular target: T1, Cellular tumor antigen p53; assay: Activation of p53 in human NUGC4 cells assessed as change in TP53BP2 mRNA level at 60 uM after 18 hrs by RT-PCR method relative to control; assay type: cell-based; conditions: read-out: FC
[22] = molecular target: T1, Cellular tumor antigen p53; assay: Activation of p53 in human NUGC4 cells assessed as change in BCL2A1 mRNA level at 60 uM after 18 hrs by RT-PCR method relative to control; assay type: cell-based; conditions: read-out: FC; summary of the method: as §2
[23] = molecular target: T1, Cellular tumor antigen p53; assay: Activation of p53 in human NUGC4 cells assessed as change in BID mRNA level at 60 uM after 18 hrs by RT-PCR method relative to control; assay type: cell-based; conditions: read-out: FC; summary of the method: as §2
[24] = molecular target: T1, Cellular tumor antigen p53; assay: Activation of p53 in human NUGC4 cells assessed as change in BIRC5 mRNA level at 60 uM after 18 hrs by RT-PCR method relative to control; assay type: cell-based; conditions: read-out: FC; summary of the method: as §2
[25] = molecular target: T1, Cellular tumor antigen p53; assay: Activation of p53 in human NUGC4 cells assessed as change in SIRT1 mRNA level at 60 uM after 18 hrs by RT-PCR method relative to control; assay type: cell-based; conditions: read-out: FC
[26] = molecular target: T1, Cellular tumor antigen p53; assay: Activation of p53 in human NUGC4 cells assessed as change in CRADD mRNA level at 60 uM after 18 hrs by RT-PCR method relative to control; assay type: cell-based; conditions: read-out: FC; summary of the method: as §3
[27] = molecular target: T1, Cellular tumor antigen p53; assay: Activation of p53 in human NUGC4 cells assessed as change in CCNB1 mRNA level at 60 uM after 18 hrs by RT-PCR method relative to control; assay type: cell-based; conditions: read-out: FC; summary of the method: as §3
[28] = molecular target: T1, Cellular tumor antigen p53; assay: Activation of p53 in human NUGC4 cells assessed as change in KRAS mRNA level at 60 uM after 18 hrs by RT-PCR method relative to control; assay type: cell-based; conditions: read-out: FC; summary of the method: as §3
Huh-7 = assay: Upregulation of BBC3 mRNA level in p53 Y220C mutant knockout human HuH7 cells at 30 uM after 18 hrs by RT-PCR method; assay type: functional, cell-based

SMILES: CCNC(=O)c1c(O)c(I)c(-n2cccc2)c2sc(N(CC)CC)nc12
- fold change (FC) [1]: 0.6
- fold change (FC) [2]: 2
- fold change (FC) [3]: 1.1
- fold change (FC) [4]: 1.4
- fold change (FC) [5]: 1.5
- fold change (FC) [6]: 1.1
- fold change (FC) [7]: 1.8
- fold change (FC) [8]: 1
- fold change (FC) [9]: 1.5
- fold change (FC) [10]: 1.2
- fold change (FC) [11]: 0.9
- fold induction at 60 µM [12]: 0.7
- fold induction at 60 µM [13]: 0.7
- fold induction at 60 µM [14]: 1
- fold induction at 60 µM [15]: 1.2
- fold induction at 60 µM [16]: 0.7
- fold induction at 60 µM [17]: 1.3
- fold induction at 60 µM [18]: 1
- fold induction at 60 µM [19]: 0.6
- fold induction at 60 µM [20]: 0.8
- fold induction at 60 µM [21]: 0.9
- fold induction at 60 µM [22]: 6.1
- fold induction at 60 µM [23]: 0.7
- fold induction at 60 µM [24]: 0.6
- fold induction at 60 µM [25]: 0.9
- fold induction at 60 µM [26]: 0.8
- fold induction at 60 µM [27]: 0.7
- fold induction at 60 µM [28]: 0.9
- Activity (Huh-7): inactive
